Reference: the EternaBench riboswitch data

System: MS2 coat protein
Assay: apparent Kd, MS2 coat protein; higher = weaker binding; RNA-MaP array; FMN 200 µM where present
Method in brief: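 SNAP-549-labelled MS2 coat protein, doubled from 0.7 or 1.5 nM to 3 µM, was titrated over designs transcribed by stalled E. coli RNA polymerase on Illumina sequencing-chip clusters. Titrations were run without and then with constant ligand in 100 mM Tris-HCl pH 7.5, 80 mM KCl, 4 mM MgCl2, BSA, DTT, yeast tRNA and Tween-20. The apparent Kd is the median of filtered per-cluster fits to green signal normalised to red-channel RNA signal and control-cluster median Fmax.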

[1] = designed as: ON switch for flavin mononucleotide, no ligand
[2] = ligand present: flavin mononucleotide, designed as: ON switch for flavin mononucleotide
[3] = designed as: OFF switch for flavin mononucleotide, no ligand
[4] = ligand present: flavin mononucleotide, designed as: OFF switch for flavin mononucleotide

| Sequence | apparent Kd [1] [nM] | apparent Kd [2] [nM] | apparent Kd [3] [nM] | apparent Kd [4] [nM] |
| --- | --- | --- | --- | --- |
| GUUGGUGUAGAAGGAUAUUGGUGAGGCGUCUUGUACAUGAGGAUCACCCAUGUCAUUCUGCACGCCGAGAAGGUCUGCAAUUGG | 67.9 | 57 | – | – |
| GUAGCAUGCAGGCAGGAUAUUCAUAUUAAAACAUGAGGAUCACCCAUGUAGGCCAAAAGGCCUUGGGAGAAGGGCCACAUGCUAC | 636 | 45.7 | – | – |
| UAAUUGUGAGGAUAUUCGUAGUUCUCGGAGACGAGAAUUACGGAGAAGGCACAUGAGGAUCACCCAUGUUCCUU | – | – | 18.3 | 96.1 |
| UUAAAUCAUGUAGGAUAUGCAUGGCGAAGCUACGCAGAAGGACAUGAGGAUCACCCAUGUUCUAGCUACCGAGAACGGUGGCAA | – | – | 19.1 | 74.1 |
| AAAAGGCUAGGAUAUACAUGAGGAUCACCCAUGUGUACUGGACAUGCGGUAUGCGUAUGUAGAAGGAGUAUAAA | – | – | 14.4 | 21.6 |
| CGCAACAUACAGAAGGAGUAAAGGAGAAGUGUACUAGGAUAUGUUAACAUGAGGAUCACCCAUGUCGUUUGGGAUUUUGUUGCG | – | – | 383 | 99.3 |
| AGCAUGCUAGGAUAUACGGGACAUUAGGGUUUGUCGUGUGGACAUGAGGAUCACCCAUGUAGAAGGAGCGUGCA | – | – | 54.4 | 228 |
| UUAUGUGUUGUAGGAUAUCAUUAGAUUUGUAAUUUAAUUGUAAUUUAUAUAUGAGAAGGACAUUUACAUGAGGAUCACCCAUGU | – | – | 22.3 | 13.4 |
| AAAAAUCGAGGAUAUACAUGAGGAUCACCCAUGUGGGACCAAGAAAACACAAAAGAAAGUAGAAGGCGAUAAAA | – | – | 29.2 | 113 |
| CAAUAACCCUCAUGUACCUGAGGACAUGAGGAUCACCCAUGUAAGGAUAUAGCCAUUAAAUCUAACUAGAAGGUAUAAAUAACC | – | – | 1090 | 552 |
| CACAAGAAAGUCGAACUAUGUAGGAGAAGGAGUAUAACAUGACAUGAGGAUCACCCAUGUGCCAAUUAGGAUAUUUUAUAUGGG | – | – | 184 | 97.7 |
| UGGCGCAACAGAGGAUAUGCAUAGGCUGCCUUACAUGAGGAUCACCCAUGUGCAGAAGGCUGUUGCCAUUACAAGCGCACUAAU | – | – | 118 | 402 |
| AUCAGCUUGUCAGGAUAUGCGUGUCAACGAAAGUAGACAAUCUUAAUAACAUGAGGAUCACCCAUGUAGAAGGGACGAGCUGAU | – | – | 18.2 | 20.3 |
| GUCACGUCAGGAUAUCUGAUGUCUAACUUCGGUUAGACAUCAGAGAAGGGACAUGAGGAUCACCCAUGUGACAG | – | – | 140 | 275 |
| ACAGAGCUUGACAUGAGGAUCACCCAUGUUAGAUUGUUAUGUCAGGAUAUUGUCUAGCAACUAGACAAGAAGGGAUGCUCUGUG | 364 | 56 | – | – |
| CCAAUAAGCCAAGGAUAUCAGCCGGGUACGAGGUGAGAAGGUGGCCGAGGGAAUUACGGACAUGAGGAUCACCCAUGUACCCGU | 4.98 | 4.21 | – | – |
| UGGAGGUCAGGAUAUGCAUGGCGGGACUUGCGUCGUGGCGUGCAGAAGGGACAUGAGGAUCACCCAUGUGGAGA | – | – | 88.6 | 112 |
| GAGCUAUGAGGAUAUGCAUAUAUACGGAUUCGUGUGGUACUACAUGAGGAUCACCCAUGUAGAAGGCGUGGCUG | – | – | 19 | 20.8 |
| UUCGUGCAGCUUUGCUGUACGCGUACAUGAGGAUCACCCAUGUAGGAUAUGGUAGGCAAAGCUUACUAGAAGGAUAUAGUGAUU | – | – | 9.34 | 9.4 |
| GAUUACAUGAGGAUCACCCAUGUACAGGUGAUUCUCGGUACGAGAAGGGCGGAGGGUCACCACACGCAGGAUAUCGAGCAAAGG | – | – | 231 | 65.4 |
| AAUUAACUCACAGGAUAUAGCAGAGGUCGAGUAAACUUACAGGCGACGAGGCUAGAAGGGUGACCACAUGAGGAUCACCCAUGU | 733 | 131 | – | – |

| Sequence | apparent Kd [1] [nM] | apparent Kd [2] [nM] | apparent Kd [3] [nM] | apparent Kd [4] [nM] |
| --- | --- | --- | --- | --- |
| CUCGAGUCAAGGCUCGCGAGUACACAGGAUAUGAAAAGUCACAUGAGGAUCACCCAUGUCCAAAAUCAGAAGGGUGAGACUAAG | 764 | 222 | – | – |
| CCUAUGUGAGGAUAUGUCUGGUCUUCUUUUAUUUUUUACAGACAGAAGGCACAUGAGGAUCACCCAUGUCAGAC | – | – | 23.2 | 64.7 |
| CAGUACUGAGGAUAUACAUGAGGAUCACCCAUGUGUUCCAGCUGGGAAACUAGCAAAAGUAGAAGGCAGUACUG | – | – | 25.5 | 395 |
| AGAAGACAUGAGGAUCACCCAUGUAAGGAUAUUGGAGGUUAGGGAUGCUGGAGUUGGACAAGAAGGUACAGGUG | – | – | 52.8 | 50.9 |
| CAUGUGAGCGAGGAUAUUUUACGGGAAACUUUCAGAGAAGGCGCUACAUGAGGAUCACCCAUGUCCGUCAGUCC | – | – | 41.7 | 94.8 |
| AUGUAUCGCCUCGAGGAUAUCCUGUCAUGCACAUGAGGAUCACCCAUGUAAGAGCGAGUUUAAUGGGAGAAGGCGAGUUCUCGGU | 111 | 35 | – | – |
| AGUAACAGAGGAUAUACUAUUUUAUGUGUUUGUUGUUUUGAACAUGAGGAUCACCCAUGUAGAAGGCUGAAUAA | – | – | 23.9 | 24.9 |
| CUCCGGCGUGUAGGAUAUGGAUCCGAUUAGGAUCCAGAAGGACAUGAGGAUCACCCAUGUACAUGUAAACAGUCAUCACCGGAU | – | – | 8.57 | 37.2 |
| AAAUUUUGUCAAGGAUAUGUAUAAAAGAGAAGAAAACAUGAGGAUCACCCAUGUAUAUGGUGGGAACAGAAGGUGAUUAAGUAA | – | – | 354 | 271 |
| AUCAGCUCGUCAGGAUAUACGUCACUGCGUCAGCAGUGUGGUAAGAUCACAUGAGGAUCACCCAUGUAGAAGGGACUAGCUGAU | – | – | 14.8 | 294 |
| AAUAAGUGAGGAUAUGCGUCUGGUCCCGGGAGGGCUAUAUAACAUGAGGAUCACCCAUGUAGAAGGCACAAUAA | – | – | 16.8 | 13.9 |
| GCUCUGUUAGGAUAUUUCGGCAUAGGUAUAACUUAAGCGUGAGAGAAGGAACAUGAGGAUCACCCAUGUUAAUC | – | – | 19.9 | 77.5 |
| GUGUACAUAUCAGGAUAUCUAUUUCCUACAUGAGGAUCACCCAUGUAGGUGAUCACCCAAGUAAAGGAGAAGGGAUAUGUAUAC | 78.7 | 24.5 | – | – |
| AAAAAGUGAGGAUAUGCGCUGUCCUGUAGACACGAGCAGUCGUAGAAGGCACAUGAGGAUCACCCAUGUUUAAA | – | – | 27.6 | 20.2 |
| AAGACUAGAGGAUAUACAUGAGGAUCACCCAUGUAACUGUCAGGAGACUGACGGAGAUGUAGAAGGCUAGUCAA | – | – | 17 | 34.1 |
| UUAACUCAUGUAGGAUAUGCAUGGCGAAGCUACGCAGAAGGACAUGAGGAUCACCCAUGUUCUAGCGUCUGAGAACAGAUGCAA | – | – | 49.2 | 400 |
| GGCAUGUAAGGAUAUGUCCCUGAGUGCUUUGCGCUCAGGAAACAGAAGGUACAUGAGGAUCACCCAUGUGAUAA | – | – | 725 | 75.9 |
| GUAGCAUACCGAGGAUAUUCAUAGCGGAAACGCACAUGAGGAUCACCCAUGUGGCGAAAGCCUUGGGAGAAGGCGGAAUGCUAC | 118 | 18.1 | – | – |
| AUAAAACAUGAGGAUCACCCAUGUCAACAAAGUCGAGGAUAUGGGCAAAGAAAAUAAGAACCAGAAGGCGAAUAAU | 260 | 45 | – | – |
| AACAGUACAGGAUAUACAUGAGGAUCACCCAUGUGAGACUUAAGUGGCGUACCACAAAGUAGAAGGGUACUGGA | – | – | 94.7 | 545 |
| GGAAAUCAUGUAGGAUAUGCAUGGCGAAGCUACGCAGAAGGACAUGAGGAUCACCCAUGUGCUAGCUACCGAGUUCGGUGGCAA | – | – | 90.8 | 211 |
